High-throughput results: PubChem BioAssay, Broad Institute
MLL AF4-AF9 inh: inhibitors of AF4 peptide binding to AF9, primary screen, biochemical, AlphaScreen, biotin-AF4 peptide, FLAG-AF9, single point; Protein AF-9 (Homo sapiens), P42568; inhibition, % at 10 µM; 0.47% of 350,000 active;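 active = every replicate reaching a set inhibition limit, whatever the replicate mean, cut at about 25% in these data; inconclusive = mean inhibition reaches that limit but some replicates miss it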;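 also: 0% = plate neutral control median and 100% = total signal loss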
Target sequence (P42568 whole entry, looked up): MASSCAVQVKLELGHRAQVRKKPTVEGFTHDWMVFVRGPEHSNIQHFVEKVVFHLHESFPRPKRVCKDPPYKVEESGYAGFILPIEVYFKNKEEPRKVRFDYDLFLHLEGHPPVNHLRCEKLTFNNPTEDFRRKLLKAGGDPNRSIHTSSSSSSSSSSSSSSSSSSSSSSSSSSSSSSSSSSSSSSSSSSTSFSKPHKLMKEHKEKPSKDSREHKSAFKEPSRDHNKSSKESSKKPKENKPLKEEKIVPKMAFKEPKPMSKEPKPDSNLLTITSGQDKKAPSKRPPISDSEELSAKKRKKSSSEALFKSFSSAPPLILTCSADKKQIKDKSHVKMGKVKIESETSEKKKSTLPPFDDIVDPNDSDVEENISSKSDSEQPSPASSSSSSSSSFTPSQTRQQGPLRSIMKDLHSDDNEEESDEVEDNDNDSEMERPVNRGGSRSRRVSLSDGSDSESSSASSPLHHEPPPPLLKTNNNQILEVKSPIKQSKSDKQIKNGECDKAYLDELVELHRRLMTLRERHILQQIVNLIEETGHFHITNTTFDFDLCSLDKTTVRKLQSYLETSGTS
rRNA inh HTS: reduced GFP signal of wild-type E. coli, primary screen, bacterial rRNA inhibitor project, GFP/RFP fluorescence, OD600, single point | AID 720706, 2013 | 1.6% of 350,000 active | GFP signal change (wild-type ribosome), % (test concentration not listed) | E. coli WT GFP vs humanized-ribosome RFP mutants, 24 h; stronger effect = lower value; DMSO median 0, no signal -100;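 active = significant combined selectivity score with lowered wild-type GFP, culture density cut under 30%, mutant RFP and density less affected; inactive = any of these conditions unmet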
Cneo AK release: Cryptococcus neoformans cell lysis inducers, primary screen, AK release luminescence, single concentration; C. neoformans lysis, adenylate kinase release luminescence, 4 h; normalised: neutral wells 0, clomiphene wells 100; lysis activity, % at 15 µM; 0.2% of 360,000 active; AID 651654, 2012;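 active = mean lysis activity across replicates of at least 80%, whatever share of replicates individually reach that level; inactive = mean lysis activity below 80%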
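Material – Cryptococcus neoformans yeast cells · Quantity – 5 × 10^6 yeast cells/mL · Buffer or medium – YPD medium · Compound – single dose · Timing – 4 h static compound exposure, 37 °C, read 1 h post-reagent · Signal – adenylate kinase release luminescence · Read-out basis – lysis from increased AK signal · Benchmarks – Clomiphene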
S100A4 MyoIIA: inhibitors of S100A4-myosin IIA peptide binding, primary screen, biochemical, fluorescence polarization, TAMRA-MyoIIA peptide | 0.14% of 360,000 active | Protein S100-A4 (Homo sapiens), P26447 | inhibition, % at 10.7 µM | AID 652163, 2013;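 active = mean inhibition of at least 70% across replicates, with every replicate also reaching that level; inconclusive = mean inhibition reaches 70% but some replicates fall short; inactive = mean inhibition below 70%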
Target sequence (P26447 whole entry, looked up): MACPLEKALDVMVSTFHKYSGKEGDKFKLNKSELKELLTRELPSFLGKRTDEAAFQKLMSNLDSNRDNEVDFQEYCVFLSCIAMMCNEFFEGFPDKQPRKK
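System – human S100A4 monomer protein, biochemical binding assay · Buffer or medium – Calcium-containing HEPES buffer, pH 7.2 · Timing – 5 min between mix addition and reading · Also added – TAMRA-labelled myosin IIA heavy-chain peptide probe, 5 nM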
DENV2 CPE rescue: inhibitors of DENV2 cytopathic effect, primary screen, cell-based, plate reader, single concentration | DENV2-infected cells, cytopathic effect rescue | CPE inhibition, % at 9.99 µM | 1.7% of 350,000 active; in the data active = CPE inhibition above about 20%, passing the limit was not always enough; inconclusive = no clear call, values can overlap the other calls; tested in BHK-21 cells;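 also: 0% = median of neutral control wells and 100% = median of positive control wells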
PfHsp90 yeast 2: growth inhibition of PfHsp90-expressing yeast, primary screen, antimalarial PfHsp90 inhibitor project, S. cerevisiae, BacTiter-Glo luminescence, single point, set 2; 0.32% of 310,000 active; BacTiter-Glo ATP, 48 h; yeast lacking PDR1 and PDR3 efflux regulators; inhibition, % at 9.4 µM; AID 504621, 2011;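 active = every replicate shows inhibition above about 80%, whatever the replicate mean, limit read from the data; inconclusive = mean inhibition reaches the set limit but some replicate falls short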;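 also: 0% = DMSO neutral controls and 100% = 20 µM radicicol positive controls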
The depositor's hits bear a star; u = inconclusive; x = no result given. Only some compounds are listed: those with a hit (about 3.2% of all), similar ones and a draw of the others.

SMILES	MLL AF4-AF9 inh	rRNA inh HTS	Cneo AK release	S100A4 MyoIIA	DENV2 CPE rescue	PfHsp90 yeast 2
CCC1(CC)Cc2ccccc2-c2nc(NCCCO)[nH]c(=O)c21	-9.5	-2.7	x	0.5	0.1	1.9
COc1ccc(CC(=O)O/N=C(\N)c2ccc(C)cc2)cc1	0.5	-21.7*	-4.3	-6.5	-0.4	0.2
O=C(Cc1cccc([N+](=O)[O-])c1)Nc1ccc(C(=O)N2CCCCC2)cc1	6.5	-3.3	9.9	12.1	81.3*	42.8
O=C(N/N=C/c1c(O)ccc2ccccc12)c1cccc(C(F)(F)F)c1	x	x	x	x	x	90.6*
COCC(=O)N(CCc1ccc(OC)cc1)Cc1nc2ccccc2c(=O)[nH]1	x	x	-3.3	x	x	1.6
CCOC(=O)N(C)C[C@@H]1OCc2cnnn2CCCC(=O)N([C@@H](C)CO)C[C@H]1C	0.2	0.6	-3.8	-4.6	6.7	x
CO[C@@H]1CN(C)C(=O)c2cc(NC(=O)c3ccc4c(c3)OCO4)ccc2OC[C@@H](C)N(CC2CC2)C[C@H]1C	-1.1	-2.7	-1.9	0.2	0.3	x
CC(C)NC(=O)N(C)C[C@H]1Oc2c(NC(=O)Nc3ccc(C(F)(F)F)cc3)cccc2C(=O)N([C@@H](C)CO)C[C@H]1C	4.0	-0.7	1.7	-2.4	14.7	x
CCC(=O)N1C[C@@H](C)[C@@H](OC)CN(C)C(=O)c2cc(NC(=O)c3cc(C)on3)ccc2OC[C@@H]1C	x	2.1	x	x	x	x
COc1ccccc1C(=O)NCCC(=O)N1CCN(C(=O)c2ccco2)CC1	2.3	2.9	0.4	-1.2	u	x
C[C@H]1CN([C@@H](C)CO)S(=O)(=O)c2ccc(C#CCN(C)C)cc2O[C@@H]1CN(C)C(=O)C1CCC1	-0.8	-0.2	2.0	-5.9	27.4*	x
C[C@@H]1CN([C@H](C)CO)C(=O)c2cc(C#CC3(O)CCCC3)cnc2O[C@@H]1CN(C)C(=O)CC1CC1	-2.5	3.3	-1.0	3.9	-0.4	x
COc1ccc(N=C2NC(=O)/C(=C\c3ccco3)S2)cc1	3.3	-13.0	-3.1	-0.9	-3.0	-2.1
CC(C)(O)/C=C/C[C@](C)(O)C1CC[C@]2(C)C1[C@H](O[C@H]1O[C@@H](CO)[C@H](O)[C@@H](O)[C@@H]1O)CC1[C@@]3(C)CC[C@H](O)C(C)(C)C3[C@@H](O)C[C@]12C (some centres not stated)	-4.6	11.5	0.8	19.0	42.1*	-19.5
CNC(=O)C[C@@H]1CC[C@@H]2[C@H](COc3ccc(NC(=O)Nc4ccccc4OC)cc3C(=O)N2C)O1	-2.2	-1.5	-0.5	-2.7	7.7	x
O=C(/C=C/c1ccccc1)CCN1CCCCC1	0.3	6.3	-0.2	-2.5	1.6	116.8*
C[C@@H]1CN([C@H](C)CO)C(=O)c2cc(N(C)C)ccc2O[C@@H](C)CCCCO[C@H]1CN(C)Cc1ccc(C(=O)Nc2ccccc2N)cc1	x	4.1	x	x	x	x
CO[C@H]1CN(C)C(=O)c2cc(NC(=O)c3cccc(F)c3)ccc2OC[C@H](C)N(C)C[C@H]1C	-0.7	-1.2	-2.6	0.6	-0.9	x
O=C(Nc1ccc(Cl)cc1)N1C[C@@H]2[C@H](c3ccccc31)[C@@H](CO)N2C(=O)c1ccccn1	x	-25.4*	-2.8	x	x	x
CCCNC(=O)Nc1ccc2c(c1)C(=O)N(C)C[C@H](OC)[C@H](C)CN(C)[C@@H](C)CO2	3.2	2.2	8.9	12.0	101.4*	x
CCC(=O)N1[C@H](C#N)[C@H](c2ccccc2-c2cccc(C)c2)[C@@H]1CO	-2.7	5.8	x	-8.8	23.7*	x
CC1CCCC(C)N1C(=O)COC(=O)c1ccc(Br)c(S(=O)(=O)N2CCOCC2)c1 (configuration not stated)	3.7	-5.2	0.3	2.7	-14.6	-26.0
COC(=O)[C@H](Cc1ccccc1)NC(=O)Cn1cnc(C(=O)Nc2ccc(C)c(C)c2)n1	-2.2	3.9	-2.0	-2.5	3.3	-7.6
C[C@H]1CN([C@@H](C)CO)C(=O)c2cc(NC(=O)NC3CCCCC3)ccc2O[C@@H]1CN(C)Cc1ccc(C(=O)O)cc1	-2.9	3.0	2.4	95.6*	-5.5	x
COc1ccc(NC(=O)c2ccccc2F)cc1Cl	x	x	-4.3	x	x	-27.4
SMILES	MLL AF4-AF9 inh	rRNA inh HTS	Cneo AK release	S100A4 MyoIIA	DENV2 CPE rescue	PfHsp90 yeast 2
O=C(Nc1ccc(C(F)(F)F)cc1)N[C@H]1C=C[C@@H](CC(=O)N2CCCCC2)O[C@@H]1CO	1.7	-3.5	-1.2	127.9*	-3.8	x
O=C(CC1CC1)N1[C@H](CO)[C@H]2c3ccccc3N(S(=O)(=O)c3ccccc3)C[C@H]21	0.9	-6.6	0.7	4.3	-0.7	x
O=C(CN1CCN(S(=O)(=O)c2ccccc2F)CC1)NC1CCCC1	-0.6	4.3	x	-10.0	21.6*	18.3
COc1ccccc1N1CCN(C(=O)CSc2nc3ccccc3[nH]2)CC1	-11.6	-40.5*	-0.7	-1.0	-0.4	17.4
CC(OC(=O)Cc1coc2ccc3ccccc3c12)C(=O)Nc1ncc(Cl)cc1Cl (configuration not stated)	x	x	x	x	x	-59.3
Oc1ccc2ccccc2c1/C=N/Nc1nnc(-c2ncc[nH]2)c2ccccc12	x	x	-7.5	x	x	121.5*
CCCc1cn(CC[C@@H]2CC[C@@H](NC(=O)CCN3CCCCC3)[C@@H](CO)O2)nn1	0.3	0.5	0.9	12.9	5.2	x
O=[N+]([O-])c1cc2no[n+]([O-])c2cc1N1CCCCC1	10.6	0.6	x	-2.4	11.7	105.4*
Cc1ccc(-c2ccc([C@H]3[C@@H](CO)N4CCCCN(S(=O)(=O)c5ccccc5C)C[C@@H]34)cc2)cc1	-3.7	5.7	0.2	-0.3	-15.0	x
CN1C(=O)C(c2cn(C)c3ccccc23)(c2cn(C)c3ccccc23)c2cc(F)ccc21	1.2	12.2	x	-2.8	29.5*	x
O=S(=O)(NCCC1=CCCCC1)c1ccc(Br)cc1	-1.7	-60.3	1.5	-0.1	119.3*	17.7
O=C(NC1CCCC1)[C@@H]1[C@@H](CO)[C@@H]2Cn3c(ccc(-c4ccncc4)c3=O)[C@@H]2N1CC1CC1	-0.2	-2.7	45.7	9.0	10.0	x
C[C@@H]1CCCCO[C@@H](CN(C)C(=O)Nc2ccc3c(c2)OCO3)[C@H](C)CN([C@H](C)CO)C(=O)c2cc(NC(=O)Nc3cccc4ccccc34)ccc2O1	1.2	1.8	x	5.8	-9.1	x
COc1cccc(NC(=O)CNC(=O)c2ccccc2)c1	x	x	0.4	x	x	7.1
COc1ccc(S(=O)(=O)N(C)C[C@H]2Oc3c(NC(=O)Nc4ccc(C(F)(F)F)cc4)cccc3C(=O)N([C@H](C)CO)C[C@@H]2C)cc1	0.2	-5.0	0.6	-3.8	20.8*	14.6
Cc1ccc(S(=O)(=O)Oc2ccccc2)cc1	-4.3	2.6	x	0.2	1.2	-1.7
C[C@@H]1CN([C@H](C)CO)S(=O)(=O)c2ccc(-c3cccnc3)cc2O[C@H]1CN(C)C(=O)CN(C)C	1.4	2.9	-0.9	-2.3	-5.1	x
C/C=C/c1cnc2c(c1)C(=O)N([C@@H](C)CO)C[C@H](C)[C@@H](CN(C)C(=O)NCCC)O2	0.0	9.9	-11.4	3.6	10.2	x
